Assay results from ChEMBL document CHEMBL4680104, “Structure-Based Optimization of Small-Molecule Inhibitors for the β-Catenin/B-Cell Lymphoma 9 Protein-Protein Interaction” (J Med Chem, 2018).
Calls of active or inactive are those of the source. The rule behind the calls is not given here.

Key:
[1] = target: T1, beta-catenin-B-cell lymphoma 9 protein complex (Homo sapiens, UniProt P35222); assay: Inhibition of protein interaction between C-terminal 6x-histidine tagged full-length beta-catenin (1 to 781 residues) (unknown origin)/N-terminal biotinylated human BCL9 ( 350 to 375 residues) incubated for 1 hr by Alpha-screen competitive inhibition assay; format: protein-complex assay
T1 sequence (P35222 whole entry): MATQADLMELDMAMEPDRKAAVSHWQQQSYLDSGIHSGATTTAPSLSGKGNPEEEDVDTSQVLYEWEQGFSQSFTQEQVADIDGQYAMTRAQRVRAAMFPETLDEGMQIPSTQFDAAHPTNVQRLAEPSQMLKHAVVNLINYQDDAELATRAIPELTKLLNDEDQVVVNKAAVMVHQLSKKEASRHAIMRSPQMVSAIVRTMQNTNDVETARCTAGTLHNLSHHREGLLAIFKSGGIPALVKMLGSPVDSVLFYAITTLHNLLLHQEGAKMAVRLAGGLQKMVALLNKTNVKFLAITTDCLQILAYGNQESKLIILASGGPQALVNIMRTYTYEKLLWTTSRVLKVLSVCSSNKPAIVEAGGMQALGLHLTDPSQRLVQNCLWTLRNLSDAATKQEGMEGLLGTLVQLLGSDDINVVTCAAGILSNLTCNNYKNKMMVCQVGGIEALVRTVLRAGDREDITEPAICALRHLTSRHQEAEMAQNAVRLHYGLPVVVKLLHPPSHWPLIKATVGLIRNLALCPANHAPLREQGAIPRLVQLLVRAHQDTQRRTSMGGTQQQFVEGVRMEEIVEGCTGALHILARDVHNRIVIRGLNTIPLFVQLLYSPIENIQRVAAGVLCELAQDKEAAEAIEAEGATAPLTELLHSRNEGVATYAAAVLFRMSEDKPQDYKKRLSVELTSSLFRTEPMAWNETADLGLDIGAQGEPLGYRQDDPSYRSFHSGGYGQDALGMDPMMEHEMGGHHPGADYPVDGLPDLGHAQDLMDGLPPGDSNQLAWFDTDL
T1 sequence (O00512 whole entry): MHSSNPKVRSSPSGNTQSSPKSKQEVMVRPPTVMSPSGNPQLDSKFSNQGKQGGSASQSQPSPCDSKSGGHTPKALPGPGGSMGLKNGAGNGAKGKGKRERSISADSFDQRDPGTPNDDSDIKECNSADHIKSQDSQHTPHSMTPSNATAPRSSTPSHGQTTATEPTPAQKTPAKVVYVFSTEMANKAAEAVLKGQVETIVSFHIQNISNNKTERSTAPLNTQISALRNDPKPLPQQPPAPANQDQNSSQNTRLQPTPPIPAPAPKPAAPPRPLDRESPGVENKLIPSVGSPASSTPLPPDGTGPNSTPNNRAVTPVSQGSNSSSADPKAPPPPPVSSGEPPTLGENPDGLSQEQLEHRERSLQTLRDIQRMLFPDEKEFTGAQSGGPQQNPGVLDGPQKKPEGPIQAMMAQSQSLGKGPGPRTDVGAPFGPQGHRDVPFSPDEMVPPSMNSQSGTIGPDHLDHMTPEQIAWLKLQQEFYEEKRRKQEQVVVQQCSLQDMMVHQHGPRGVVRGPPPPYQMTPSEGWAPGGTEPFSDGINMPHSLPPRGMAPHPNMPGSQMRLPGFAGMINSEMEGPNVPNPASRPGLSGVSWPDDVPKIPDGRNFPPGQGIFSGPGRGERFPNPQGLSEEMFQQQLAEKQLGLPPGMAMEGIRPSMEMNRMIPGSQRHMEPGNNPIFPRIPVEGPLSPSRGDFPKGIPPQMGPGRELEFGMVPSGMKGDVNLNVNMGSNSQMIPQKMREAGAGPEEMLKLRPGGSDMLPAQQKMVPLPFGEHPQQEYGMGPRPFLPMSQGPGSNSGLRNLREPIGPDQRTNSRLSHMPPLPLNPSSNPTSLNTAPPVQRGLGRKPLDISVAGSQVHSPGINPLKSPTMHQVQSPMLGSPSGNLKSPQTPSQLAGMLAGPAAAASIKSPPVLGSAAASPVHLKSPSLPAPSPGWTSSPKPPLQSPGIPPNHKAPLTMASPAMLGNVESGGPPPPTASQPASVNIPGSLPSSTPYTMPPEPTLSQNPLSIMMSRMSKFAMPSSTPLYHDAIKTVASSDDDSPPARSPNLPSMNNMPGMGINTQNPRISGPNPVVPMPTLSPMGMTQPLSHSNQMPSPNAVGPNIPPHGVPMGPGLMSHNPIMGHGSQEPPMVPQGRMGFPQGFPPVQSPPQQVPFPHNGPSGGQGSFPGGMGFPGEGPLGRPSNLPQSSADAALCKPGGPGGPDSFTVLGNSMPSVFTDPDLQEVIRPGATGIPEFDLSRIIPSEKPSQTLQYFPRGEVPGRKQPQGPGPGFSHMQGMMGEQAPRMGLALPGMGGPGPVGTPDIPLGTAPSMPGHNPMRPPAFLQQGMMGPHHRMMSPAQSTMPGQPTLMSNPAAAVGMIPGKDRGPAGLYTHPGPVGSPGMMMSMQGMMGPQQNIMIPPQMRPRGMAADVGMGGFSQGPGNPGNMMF
Outline: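 Full-length β-catenin (residues 1–781) with a C-terminal His6 tag was expressed in E. coli BL21(DE3) after IPTG induction at 20 °C. It was purified by Ni-NTA, anion-exchange and size-exclusion chromatography. For the assay, 40 nM β-catenin was preincubated for 30 min at 4 °C with 5 nM biotinylated BCL9 or 10 nM biotinylated E-cadherin. Inhibitor was then added for 1 h at 4 °C, followed by 10 μg/mL donor and acceptor beads for 1 h at 4 °C. IC50 was obtained by nonlinear fit and converted to Ki by the Nikolovska-Coleska method. Triplicate, mean ± SD.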

SW480 [2] = assay: Cytotoxicity in human SW480 cells assessed as reduction in cell viability incubated for 72 hrs by MTS assay; format: functional, cell-based; conditions: SW480, 72 h
Outline: (§1)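 Cells seeded at 5 × 10^3 cells/well, kept overnight at 37 °C, then exposed to inhibitors at various concentrations for 72 h. Viability read with a freshly mixed PMS (0.92 mg/mL) : MTS (2 mg/mL) reagent at 1:19, incubated 3 h at 37 °C, A490 measured. […] Triplicate; mean ± SD.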

SW480 [3] = assay: Cytotoxic activity in human SW480 cells at 50 to 100 uM incubated for 4 hrs by LDH release assay; format: cell-based; conditions: sw480, 4 h, dose 50-100 µM
Outline: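 SW480 cells were seeded at 2 × 10^4 cells/well and kept overnight at 37 °C. They were then exposed to a range of inhibitor concentrations for 4 h. LDH in the culture supernatant was measured with a diagnostic kit by absorbance at 490 nm. Percent cytotoxicity was calculated from experimental release against maximum release, with background subtracted. Run in triplicate.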

HCT-116 = assay: Cytotoxicity in human HCT-116 cells assessed as reduction in cell viability incubated for 72 hrs by MTS assay; format: functional, cell-based; conditions: HCT-116, 72 h; outline: as §1
MDA-MB-231 = assay: Cytotoxicity in human MDA-MB-231 cells assessed as reduction in cell viability incubated for 72 hrs by MTS assay; format: functional, cell-based; conditions: MDA-MB-231, 72 h
Outline: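 Triple-negative breast cancer line seeded at 5 × 10^3 cells/well, held overnight at 37 °C, then exposed to inhibitor over a concentration range for 72 h. Viability read out with a fresh 1:19 mix of PMS (0.92 mg/mL) and MTS (2 mg/mL), incubated 3 h at 37 °C, A490 measured.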

A549 = assay: Cytotoxicity in human A549 cells assessed as reduction in cell viability incubated for 72 hrs by MTS assay; format: functional, cell-based; conditions: A549, 72 h; outline: as §1
[4] = target: T1, beta-catenin-B-cell lymphoma 9 protein complex; assay: Inhibition of protein interaction between beta-catenin (unknown origin)/BCL9 in human SW480 cells transfected with beta-catenin assessed as reduction in Wnt/beta-catenin transactivation incubated for 24 hrs by Wnt-responsive TOP-Flash luciferase reporter assay; format: cell-based
[5] = target: T2, beta-catenin-B-cell lymphoma 9 protein complex (Homo sapiens) (UniProt P35222+O00512); assay: Inhibition of protein interaction between beta-catenin (unknown origin)/BCL9 in HEK293 cells transfected with beta-catenin assessed as reduction in Wnt/beta-catenin transactivation incubated for 24 hrs by Wnt-responsive FOP-Flash luciferase reporter assay; format: cell-based
Outline: (§2)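 HEK293 cells were cotransfected using FuGENE6 with 45 ng TOPFlash or FOPFlash reporter, 135 ng pcDNA3.1-β-catenin and 20 ng pCMV-RL normalization reporter. After 24 h in DMEM with 10% FBS at 37 °C, inhibitors or DMSO were added for 24 h. Reporter activity was read with a dual luciferase system, normalized, and compared with DMSO-treated cells. Triplicate.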

[6] = target: T2, beta-catenin-B-cell lymphoma 9 protein complex (Homo sapiens); assay: Inhibition of protein interaction between beta-catenin (unknown origin)/BCL9 in human HEK293 cells transfected with beta-catenin assessed as reduction in Wnt/beta-catenin transactivation incubated for 24 hrs by Wnt-responsive FOP-Flash luciferase reporter assay
[7] = target: T1, beta-catenin-B-cell lymphoma 9 protein complex; assay: Inhibition of protein interaction between beta-catenin (unknown origin)/BCL9 in HEK293 cells transfected with beta-catenin assessed as reduction in Wnt/beta-catenin transactivation incubated for 24 hrs by Wnt-responsive TOP-Flash luciferase reporter assay; format: cell-based; outline: as §2

Compound	Ki [1] [µM]	IC50 (SW480 [2]) [µM]	Activity (SW480 [3])	IC50 (HCT-116) [µM]	IC50 (MDA-MB-231) [µM]	IC50 (A549) [µM]	IC50 [4] [µM]	inhibition [5]	inhibition [6]	IC50 [7] [µM]
Cl.Cl.O=C(Nc1ccc(O[C@H]2CCNC2)c(-c2ccccc2C(F)(F)F)c1)c1ccc(O[C@H]2CCNC2)c(-c2ccc(F)c(F)c2)c1	3.8	2.6	Toxic							
Cl.Cl.O=C(Nc1ccc(O[C@H]2CCNC2)c(-c2ccc(F)cc2)c1)c1ccc(O[C@H]2CCNC2)c(-c2ccc(F)nc2)c1	19	21	Non-Toxic							
Cc1ccccc1-c1cc(NC(=O)c2ccc(O[C@H]3CCNC3)c(-c3ccc(F)c(F)c3)c2)ccc1O[C@H]1CCNC1.Cl.Cl	5.9	1.2	Toxic	5.7	3.1	23	5.2	Active	Active	
Cc1cccc(-c2cc(NC(=O)c3ccc(O[C@H]4CCNC4)c(-c4ccc(F)c(F)c4)c3)ccc2O[C@H]2CCNC2)c1.Cl.Cl	3.1	2.2	Toxic	1.4	1.4	4.5				
Cl.Cl.O=C(Nc1ccc(O[C@H]2CCNC2)c(-c2ccc(F)cc2)c1)c1ccc(O[C@H]2CCNC2)c(C2CCCCC2)c1	14	6.6	Toxic	3.8		3.8				
Cc1ccc(-c2cc(NC(=O)c3ccc(O[C@H]4CCNC4)c(-c4ccc(F)c(F)c4)c3)ccc2O[C@H]2CCNC2)cc1.Cl.Cl	6.5	1.6	Toxic							
Cl.Cl.N#Cc1cccc(-c2cc(NC(=O)c3ccc(O[C@H]4CCNC4)c(-c4ccc(F)c(F)c4)c3)ccc2O[C@H]2CCNC2)c1	4.2	4.3	Toxic							> 25
Cl.Cl.O=C(Nc1cnc(O[C@H]2CCNC2)c(-c2ccc(F)cc2)c1)c1ccc(O[C@H]2CCNC2)c(-c2ccc(F)c(F)c2)c1	8.2	1.7	Toxic		3.1	29	7.7	Active	Active	10
Cl.Cl.O=C(Nc1ccc(O[C@H]2CCNC2)c(-c2ccc(F)cc2)c1)c1ccc(O[C@H]2CCNC2)c(C2=CCCCC2)c1	7.1	3.7	Toxic	6.9	3.4		8.7	Active	Active	
Cl.Cl.N#Cc1ccc(-c2cc(NC(=O)c3ccc(O[C@H]4CCNC4)c(-c4ccc(F)c(F)c4)c3)ccc2O[C@H]2CCNC2)cc1	3.8	6.1	Toxic							> 25
Cl.Cl.O=C(Nc1ccc(O[C@H]2CCNC2)c(-c2ccc(F)nc2)c1)c1ccc(O[C@H]2CCNC2)c(-c2ccc(F)c(F)c2)c1	16	15	Toxic							
Cl.Cl.O=C(Nc1cnc(O[C@H]2CCNC2)c(-c2ccc(F)cc2)c1)c1cnc(O[C@H]2CCNC2)c(-c2ccc(F)c(F)c2)c1	7.3	9.9	Toxic							
